Statin myotox sup: suppression of simvastatin myotoxicity. AID 602340. C2C12 myotubes + simvastatin, ATP luminescence, 48 h; scaled: DMSO 0, geranylgeraniol control 100. rescue of ATP level, % at 7.49 µM. actives 0.78% (n = 330,000);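 active = mean ATP rescue above about 67%, or every replicate alone reaching that limit, limit read from the data, passing the limit was not always enough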;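 also: myotubes were challenged with 10 µM simvastatin during compound exposure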
SR-BI uptake up: enhances SR-BI lipid uptake from DiI-HDL; CHO ldlA[mSR-BI] cells, DiI-HDL uptake fluorescence, 3 h; 100 = double the neutral-control signal; activation, % at 12.5 µM; actives 0.096% (n = 320,000);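 active = mean replicate activation of at least 60% and every replicate at or above 60%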;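 also: 0% = median plate neutral-control signal and 100% = twice that signal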
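Material – SR-BI-overexpressing, LDLR-lacking CHO cells · Medium – BSA-supplemented, HEPES-buffered Ham's F12, pH 7.4 · Doses – single concentration · Times – compound with DiI-HDL co-incubation, 3 h at 37 °C · Measured by – bottom-read fluorescence, 550/595 nm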
Vif imaging: inhibitors of HIV Vif; HEK293T cells, Vif self-association by quenched fluorescence, imaging, 24 h; inhibition, % at 7.49 µM; actives 0.35% (n = 340,000); in the data active = inhibition above about 50%, passing the limit was not always enough
SR-BI DiI inh: blocks mouse SR-BI lipid uptake from DiI-HDL; inhibition, % at 12.5 µM; Q61009; ldlA[mSR-BI] CHO cells, DiI-HDL uptake fluorescence, 3 h; actives 0.96% (n = 320,000); AID 488896;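 active = mean replicate inhibition of at least 70% and a set share of replicates each scoring 70 or more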;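 also: 0% = median of neutral control wells and 100% = median of positive control wells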
Target sequence (Q61009 whole entry, looked up): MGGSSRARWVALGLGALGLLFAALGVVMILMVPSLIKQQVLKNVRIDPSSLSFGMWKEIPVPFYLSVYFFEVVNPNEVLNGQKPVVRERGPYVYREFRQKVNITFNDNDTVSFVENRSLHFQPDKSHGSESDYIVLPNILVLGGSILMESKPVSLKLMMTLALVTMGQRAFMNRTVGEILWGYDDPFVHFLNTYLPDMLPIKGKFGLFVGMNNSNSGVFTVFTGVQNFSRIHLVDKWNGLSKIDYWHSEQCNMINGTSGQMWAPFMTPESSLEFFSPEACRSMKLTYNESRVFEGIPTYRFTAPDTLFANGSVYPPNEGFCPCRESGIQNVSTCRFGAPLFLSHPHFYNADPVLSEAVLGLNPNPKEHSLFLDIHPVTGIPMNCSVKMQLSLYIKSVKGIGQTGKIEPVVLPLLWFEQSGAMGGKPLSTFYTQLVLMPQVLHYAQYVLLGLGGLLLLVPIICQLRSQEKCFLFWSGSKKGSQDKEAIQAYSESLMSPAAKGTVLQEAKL
The depositor's hits bear a star; · = not tested or not shown. Most compounds without a hit are left out; they make up all but 1.7% or so of the library.

SMILES | Statin myotox sup | SR-BI uptake up | Vif imaging | SR-BI DiI inh
Cc1oc(C(=O)O)cc1COc1ccc2c(C)cc(=O)oc2c1 | -7 | -11 | -4 | 11
Cc1cccc(Nc2cc(=O)[nH]c(=O)[nH]2)c1C | · | 15 | -3 | -15
C[C@@H]1CN([C@@H](C)CO)C(=O)Cc2cc(NC(=O)C3CCCCC3)ccc2O[C@H]1CN(C)C(=O)Nc1ccc(C(F)(F)F)cc1 | -18 | · | · | ·
Cc1ccc(-c2nnc(N3CCN(C(=O)COc4cccc(C)c4)CC3)c3ccccc23)cc1 | 30 | -64 | -7 | 64
C[C@@H]1CN([C@@H](C)CO)C(=O)Cc2cc(NC(=O)Cn3cnnn3)ccc2O[C@H]1CN(C)CC1CC1 | 10 | · | · | ·
CN(C)S(=O)(=O)c1ccc(Cl)c(C(=O)OCC(=O)NC(=O)c2cccn2C)c1 | · | -72 | 9 | 72*
Cc1cc(C)cc(NC(=O)c2cc3c(=O)n4ccccc4nc3s2)c1 | -122 | -78 | -8 | 78*
CC(C)C#Cc1ccc2c(c1)O[C@H](CN(C)CC1CCOCC1)[C@H](C)CN([C@@H](C)CO)S2(=O)=O | -11 | · | · | ·
CCC(CO)Oc1cc(NC(=O)c2cccc([N+](=O)[O-])c2)c2ncn(C(C)C)c2c1 (configuration not stated) | -7 | -75 | 1 | 75*
CC(C)(CSc1ncccn1)NS(=O)(=O)c1ccccc1 | 120* | 0 | -10 | 0
COc1cc(-c2cc(C(=O)Nc3ccc(N4CCOCC4)cc3)c3ccccc3n2)cc(OC)c1OC | · | -90 | -23 | 90*
Oc1ccc(/C=N/Nc2nc(-c3ccc(Cl)cc3)cc(C(F)(F)F)n2)cc1 | 10 | -80 | -6 | 80*
CCOc1ccc(C(=O)Nc2ccc(N3CCN(C)CC3)cc2)cc1[N+](=O)[O-] | · | -48 | 3 | 48
COc1ccc(Nc2nc(-c3cccs3)cs2)c(OC)c1 | 1 | -54 | 1 | 54
COc1ccc(-c2noc(-c3ccccc3C(=O)Nc3cccnc3)n2)cc1 | 103* | · | -7 | ·
COc1ccc(NC(=O)N(C)C[C@@H]2Oc3ccc(NS(=O)(=O)c4cn(C)cn4)cc3CC(=O)N([C@@H](C)CO)C[C@@H]2C)cc1 | 1 | · | · | ·
C[C@H]1CN([C@@H](C)CO)C(=O)Cc2cc(NS(=O)(=O)c3cn(C)cn3)ccc2O[C@H]1CN(C)C(=O)Nc1cccc2ccccc12 | -1 | · | · | ·
COc1cc2c(cc1OC)C(C1C(=O)CCCC1=O)N(C(=O)CCl)CC2 (configuration not stated) | 3 | 13 | -9 | -13
CNC(=O)c1cc(OCC(F)(F)F)ccc1OCC(F)(F)F | · | 6 | 1 | -6
O=C(CNC(=O)c1ccccc1)N/N=C/c1ccc([N+](=O)[O-])s1 | · | 3 | 23 | -3
Cc1ccc(C(=O)c2cc([N+](=O)[O-])ccc2N2CCOCC2)c(C)c1 | · | -81 | -4 | 81*
COc1ccc(S(=O)(=O)Nc2ccc3c(c2)C(=O)N([C@@H](C)CO)C[C@@H](C)[C@H](CN(C)C(=O)c2ccccc2)OCCCC[C@@H](C)O3)cc1 | 113* | · | · | ·
CO[C@@H]1CN(C)C(=O)c2cc(NC(=O)NC(C)C)ccc2OC[C@@H](C)N(Cc2ccccc2)C[C@@H]1C | 23 | · | · | ·
COc1ccc(CCn2c(=O)[nH]c3cc(C(=O)N4CCN(c5ccccn5)CC4)ccc3c2=O)cc1OC | 5 | -81 | -7 | 81*
O=C(Nc1ccc(Cl)cc1)Nc1ccccc1CC[N+](=O)[O-] | 104* | -56 | -12 | 56
SMILES | Statin myotox sup | SR-BI uptake up | Vif imaging | SR-BI DiI inh
CC(C)NC(=O)N(C)C[C@@H]1Oc2ccc(NC(=O)Cc3ccccc3)cc2CC(=O)N([C@@H](C)CO)C[C@H]1C | -4 | · | · | ·
O=Cc1c(Sc2ccccn2)nc2ccccn2c1=O | -15 | -77 | 11 | 77*
C[C@@H]1CN([C@H](C)CO)C(=O)c2cc(-c3cccnc3)cnc2O[C@H]1CN(C)C(=O)C1CCC1 | 9 | · | · | ·
O=C1OCCN1N1CCOC1=O | 113* | 16 | 8 | -16
CCC(=O)N1CCN(c2ccc(Cl)cc2NC(=O)c2ccc(N3CCCC3)c([N+](=O)[O-])c2)CC1 | 15 | -76 | 10 | 76*
C[C@H]1CN([C@@H](C)CO)C(=O)c2cc(NC(=O)NC3CCCCC3)ccc2O[C@@H]1CN(C)Cc1ccncc1 | -26 | · | · | ·
COc1cc(/C=N/NC(=O)CC#N)ccc1Oc1nc(Cl)ncc1F | 7 | -82 | -1 | 82*
CCCC(=O)Nc1ccc2c(c1)C(=O)N(C)[C@H]1CC[C@@H](CC(=O)NCC3CC3)O[C@H]1CO2 | -7 | · | · | ·
COC(=O)NC(=S)Nc1ccc(Oc2ccc(Cl)cc2)c(Cl)c1 | -19 | -9 | -13 | 9
COc1ccc(Br)cc1/C=N/NC(=O)c1ccc2nc[nH]c2c1 | -8 | -28 | 6 | 28
Cc1ccccc1COC(=O)c1cc([N+](=O)[O-])ccc1N1CCOCC1 | -13 | -53 | 7 | 53
COc1cccc(NC(=O)/C=C/c2ccccc2[N+](=O)[O-])c1 | · | -18 | -5 | 18
CS(=O)(=O)c1nc(S(=O)(=O)c2ccc(Cl)cc2)c(N2CCC(O)CC2)s1 | 85* | -8 | -3 | 8
CCOC(=O)c1c(NC(=O)CCC(=O)N2CCOCC2)sc2c1CC(C)(C)OC2 | 2 | -2 | 55* | 2
COc1cc(OC)c(NC(=S)Nc2cccc(C(C)=O)c2)cc1Cl | -20 | -87 | 3 | 87*
COC(=O)c1cc(OC)c(OC)cc1NC(=O)c1ccccc1 | -16 | -59 | -6 | 59
CCOc1ccc(-c2c(C(=O)N/N=C/c3ccccc3)nnn2-c2nonc2N)cc1 | -2 | -74 | -1 | 74*
COc1cc(/C=C2\COC/C(=C\c3cc(OC)c(OC)c(OC)c3)C2=O)cc(OC)c1OC | · | -83 | -3 | 83*
COc1cc2ccccc2cc1C(=O)Nc1ccccc1N1CCN(S(C)(=O)=O)CC1 | · | -89 | 2 | 89*
O=C(Oc1ccc(C(=S)N2CCOCC2)cc1Br)c1ccccc1F | 149* | 14 | -3 | -14
CCC(=O)N1CC[C@@H]2[C@@H](CO)Nc3ccc(-c4cccc(C#N)c4)cc3[C@@H]21 | 12 | · | · | ·
Cc1ccc(NC(=O)c2cc(S(=O)(=O)N(C)C)ccc2N2CCCC2)cc1S(=O)(=O)N(C)C | -9 | -54 | 0 | 54
COc1ccc(OC)c(-c2c3cc(O)c(=O)cc-3oc3cc(O)c(O)cc23)c1 | · | -91 | -1 | 91*
Cc1ccc(S(=O)(=O)n2nc(-c3ccco3)nc2SCc2ccccc2)cc1 | 109* | 0 | 5 | 0
C[C@@H]1CN([C@@H](C)CO)C(=O)c2cc(C#CC3CC3)cnc2O[C@@H]1CN(C)Cc1ccccn1 | -2 | · | · | ·
CCOC(=O)N1CCN(C(=O)CSCC(=O)Nc2nc(-c3ccc4c(c3)OCO4)cs2)CC1 | 122* | -51 | -7 | 51
O=C(C[C@@H]1CC[C@H]2[C@@H](COC[C@H](O)CN2Cc2ccccc2F)O1)N[C@H]1CCN(Cc2ccccc2)C1 | -2 | · | · | ·
C[C@@H]1CN([C@@H](C)CO)C(=O)c2cc(C3=CCCCC3)cnc2O[C@H]1CN(C)C(=O)c1ccncc1 | 25 | · | · | ·
Cc1nc(N2CCCCC2)c2c(C)c(C(=O)Nc3cccc(C(F)(F)F)c3)sc2n1 | -15 | -78 | -7 | 78*
